Experimental data collected from several papers.
Lines come from different studies, so protocols differ.

For `CCN1CCN(Cc2ccc(NC(=O)c3ccc(C)c(NC(=O)c4cncc(-c5cccs5)c4)c3)cc2C(F)(F)F)CC1`, the half-life was 163 min (mouse; plasma; intraperitoneal; 30 mg/kg; single dose).
`C=CS(=O)(=O)c1ccc(Nc2nc(OCC3CCCCC3)c3nc[nH]c3n2)cc1` has a half-life of 316 min (male BALB/c mouse; plasma; intravenous; 20 mg/kg; single dose).
The half-life of `CC(C)(C)OC(=O)NNc1nc2nonc2nc1Nc1ccccc1F` is reported as 15 to 27 min (male C57BL/6 mouse; plasma; oral; 10 mg/kg).
For `CC(C(=O)Nc1c(F)cccc1F)N1CCN(c2ccccc2)CC1` (stereo not shown), the half-life was ~27 min (female C57BL/6 mouse; brain; intraperitoneal; 10 mg/kg).
The half-life of `COc1cc(C(=O)OCCCN2CCCN(CCCOC(=O)c3cc(OC)c(OC)c(OC)c3)CC2)cc(OC)c1OC` is reported as 49.8 min (male CD-1 mouse; plasma; subcutaneous).
For `CC1=NN(/C(=N/c2nnc(C)s2)Nc2ccc(C)c(C)c2)C(c2cc(F)c(F)c(F)c2)S1` (stereo not shown), the half-life was 131 min (male CD-1 mouse; plasma; oral; 30 mg/kg).
The half-life of `Nc1ncn([C@H]2C[C@H](O)[C@@H](CO)O2)c(=O)n1` is reported as 46.2 min (female C57BL/6 mouse; plasma; intravenous; 0.4 mg/kg).
The half-life of `O=C1CCC(N2Cc3cc(NC(=O)c4cccc(F)c4)ccc3C2=O)C(=O)N1` (stereo not shown) is reported as 72 min (female CD-1 mouse; plasma; intravenous; 3 mg/kg).
With `CCOc1ccc(N(C)S(=O)(=O)c2cc(Cl)sc2C(=O)Nc2cc(Cl)cc(C(=O)O)c2)cc1OC` the half-life was 28.1 min (male C57BL/6 mouse; plasma; intraperitoneal; 10 mg/kg).
For `O=C1CC[C@H](N2Cc3c(ccc4c3OCC43CCN(C[C@@H]4CCC5(CCN(c6ccc([C@@H]7c8ccc(O)cc8CC[C@@H]7c7ccccc7)cc6)CC5)OC4)CC3)C2=O)C(=O)N1`, the half-life was ~780 min (mouse; plasma; oral; 3 mg/kg).
For `CC(=O)O[C@@]12CO[C@@H]1C[C@H](O)[C@@]1(C)C(=O)[C@H](O)C3=C(C)[C@@H](OC(=O)[C@H](O)[C@@H](NC(=O)OC(C)(C)C)c4ccccc4)C[C@@](O)([C@@H](OC(=O)c4ccccc4)[C@H]21)C3(C)C`, the half-life was 36 min (male Kunming mouse; lung; oral; 20 mg/kg).
`CC(C)C[C@H](NC(=O)[C@@H]1COCCCCCC(=O)N2C[C@H](F)C[C@H]2C(=O)N1)C(=O)[C@@]1(C)CO1` has a half-life of 47.4 min (male BALB/c mouse; plasma; oral; 150 mg/kg).
With `CN1CCN(C(=O)[C@H](CCCN[C@@H]2C[C@H]2c2ccc(F)cc2)NC(=O)c2ccc(-n3ccnn3)cc2)CC1` the half-life was 340 min (CD-1 mouse; plasma; intravenous; 3 mg/kg).
